Reference: ChEMBL document CHEMBL4251609, “Substrate-derived triazolo- and azapeptides as inhibitors of cathepsins K and S” (Eur J Med Chem, 2018)
Active and inactive are the calls of the source. No cut-off for these calls is given here. Starred links: 1 amine or outer side, 2 acyl side, 3 side chain; linkers in the order of their positions; H or OH if unused. Non-standard residues stand in square brackets, D forms with d. Residues, ends and D or L forms follow the SMILES beside them. Tyr(3-NO2) = N[C@@H](Cc1ccc(O)c([N+](=O)[O-])c1)C(=O)O; X1 = O=C([C@H](Cc1ccccc1)n1cc(CN[*:1])nn1)[*:2]; 4Abz = Nc1ccc(C(=O)O)cc1

Experiments:
[1] = target: Cathepsin S (Mus musculus) (UniProt O70370); assay: Inhibition of cathepsin S in C57/Bl6 mouse spleen lysate using Z-Val-Leu-Arg-AMC as substrate at 100 uM preincubated for 30 mins followed by substrate addition; type: subcellular
[2] = target: Cathepsin B (Mus musculus) (UniProt P10605); assay: Inhibition of cathepsin B in C57/Bl6 mouse spleen lysate using Z-Arg-Arg-AMC as substrate at 100 uM preincubated for 30 mins followed by substrate addition; type: subcellular
Chain of Cathepsin B (Mus musculus) (P10605 80-333 limits assumed): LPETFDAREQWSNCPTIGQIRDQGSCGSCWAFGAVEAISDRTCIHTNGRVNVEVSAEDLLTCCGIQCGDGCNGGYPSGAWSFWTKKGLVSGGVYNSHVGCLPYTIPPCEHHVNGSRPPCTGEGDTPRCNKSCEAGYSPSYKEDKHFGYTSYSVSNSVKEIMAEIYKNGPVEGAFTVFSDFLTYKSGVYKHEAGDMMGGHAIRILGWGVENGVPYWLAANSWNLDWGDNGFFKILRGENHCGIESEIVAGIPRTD

[3] = target: T1, Cathepsin K (Homo sapiens) (UniProt P43235); assay: Inhibition of human cathepsin K […] activity assessed as normalized bradykinin equivalents ratio at 1 uM pre-incubated for 15 mins before bradykinin substrate addition by competitive enzyme immunoassay (reference value: <0.5%); parameters: scale not given: the % may be the effect or the level left
T1 sequence (whole entry): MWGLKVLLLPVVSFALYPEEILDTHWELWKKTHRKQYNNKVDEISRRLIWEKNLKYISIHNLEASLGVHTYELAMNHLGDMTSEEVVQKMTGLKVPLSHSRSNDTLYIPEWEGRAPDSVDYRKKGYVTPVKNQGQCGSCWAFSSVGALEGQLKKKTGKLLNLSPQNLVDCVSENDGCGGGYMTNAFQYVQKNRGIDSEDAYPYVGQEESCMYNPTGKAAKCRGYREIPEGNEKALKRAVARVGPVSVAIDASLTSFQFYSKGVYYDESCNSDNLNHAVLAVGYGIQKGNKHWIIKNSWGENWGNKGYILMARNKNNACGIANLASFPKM

[4] = target: T1, Cathepsin K (Homo sapiens); assay: Inhibition of human cathepsin K […] activity assessed as normalized bradykinin equivalents ratio at 1 uM pre-incubated for 15 mins before kallidin substrate addition by competitive enzyme immunoassay (reference value: <0.5%); parameters: scale not given: the % may be the effect or the level left
[5] = target: T2, Trypsin (Homo sapiens) (UniProt P07477+P07478+P35030); assay: Inhibition of trypsin (unknown origin) incubated for 30 mins using Abz-Thr-Pro-Arg-Ser-Ala-Leu-Gln-EDDnp substrate; type: protein assay
[6] = species: Homo sapiens; assay: Inhibition of chymotrypsin (unknown origin) incubated for 30 mins using Abz-Thr-Pro-Phe-Ser-Gly-Gln-EDDnp substrate
[7] = target: T3, Neutrophil elastase (Homo sapiens) (UniProt P08246); assay: Inhibition of human neutrophil elastase incubated for 30 mins using Abz-Ala-Pro-Glu-Glu-Ile-Met-Arg-Arg-Gln-(3-NO2-Tyr) substrate
T3 sequence (whole entry): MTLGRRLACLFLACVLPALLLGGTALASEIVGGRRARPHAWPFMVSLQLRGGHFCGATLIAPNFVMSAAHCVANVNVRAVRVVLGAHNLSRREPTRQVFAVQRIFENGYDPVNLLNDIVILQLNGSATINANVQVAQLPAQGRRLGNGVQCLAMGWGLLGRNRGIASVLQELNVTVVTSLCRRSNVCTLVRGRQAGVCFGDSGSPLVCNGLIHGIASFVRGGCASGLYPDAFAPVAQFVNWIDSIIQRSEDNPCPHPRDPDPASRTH

[8] = target: 72 kDa type IV collagenase (Homo sapiens) (UniProt P08253); assay: Inhibition of human recombinant MMP-2 expressed in CHO cells incubated for 30 mins by Mca-Arg-Pro-Pro-Gly-Phe-Ser-Ala-Phe-Lys(Dnp) substrate; type: cell-based
Chain of 72 kDa type IV collagenase (Homo sapiens) (P08253 110-660 limits assumed): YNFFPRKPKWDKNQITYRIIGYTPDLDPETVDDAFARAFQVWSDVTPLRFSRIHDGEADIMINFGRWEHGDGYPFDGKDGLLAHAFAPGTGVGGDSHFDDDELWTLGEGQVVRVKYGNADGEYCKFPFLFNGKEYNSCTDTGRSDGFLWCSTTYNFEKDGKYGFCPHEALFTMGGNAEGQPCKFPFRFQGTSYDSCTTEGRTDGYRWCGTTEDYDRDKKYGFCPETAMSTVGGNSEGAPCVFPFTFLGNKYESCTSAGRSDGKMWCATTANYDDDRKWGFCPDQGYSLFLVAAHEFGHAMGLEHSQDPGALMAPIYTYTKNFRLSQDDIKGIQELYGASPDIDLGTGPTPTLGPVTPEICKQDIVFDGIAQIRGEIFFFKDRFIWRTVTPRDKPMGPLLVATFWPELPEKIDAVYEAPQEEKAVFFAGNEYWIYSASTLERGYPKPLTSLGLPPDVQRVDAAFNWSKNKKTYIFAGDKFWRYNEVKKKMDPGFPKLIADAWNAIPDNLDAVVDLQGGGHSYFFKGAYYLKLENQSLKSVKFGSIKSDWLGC

[9] = target: Cathepsin D (Homo sapiens) (UniProt P07339); assay: Inhibition of human cathepsin D incubated for 30 mins using Mca-Gly-Lys-Pro-Ile-Leu-Phe-Phe-Arg-Leu-Lys(Dnp)-D-Arg-NH2 substrate
Chain of Cathepsin D (Homo sapiens) (P07339 65-162 limits assumed): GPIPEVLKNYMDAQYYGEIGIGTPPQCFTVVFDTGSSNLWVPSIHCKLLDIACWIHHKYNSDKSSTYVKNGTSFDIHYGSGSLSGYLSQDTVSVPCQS
Chain of Cathepsin D (Homo sapiens) (P07339 169-412 limits assumed): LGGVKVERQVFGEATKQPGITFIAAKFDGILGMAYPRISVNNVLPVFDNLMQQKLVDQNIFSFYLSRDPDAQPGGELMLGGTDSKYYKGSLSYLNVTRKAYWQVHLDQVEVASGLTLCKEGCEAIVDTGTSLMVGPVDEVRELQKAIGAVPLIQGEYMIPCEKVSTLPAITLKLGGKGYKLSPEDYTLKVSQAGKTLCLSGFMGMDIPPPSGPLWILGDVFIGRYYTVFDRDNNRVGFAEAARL

[10] = target: T4, Pro-cathepsin H (Homo sapiens) (UniProt P09668); assay: Inhibition of human cathepsin H using fluorogenic AMC-derived peptide substrate assessed as reduction in residual activity preincubated for 30 mins followed by substrate addition
T4 sequence (whole entry): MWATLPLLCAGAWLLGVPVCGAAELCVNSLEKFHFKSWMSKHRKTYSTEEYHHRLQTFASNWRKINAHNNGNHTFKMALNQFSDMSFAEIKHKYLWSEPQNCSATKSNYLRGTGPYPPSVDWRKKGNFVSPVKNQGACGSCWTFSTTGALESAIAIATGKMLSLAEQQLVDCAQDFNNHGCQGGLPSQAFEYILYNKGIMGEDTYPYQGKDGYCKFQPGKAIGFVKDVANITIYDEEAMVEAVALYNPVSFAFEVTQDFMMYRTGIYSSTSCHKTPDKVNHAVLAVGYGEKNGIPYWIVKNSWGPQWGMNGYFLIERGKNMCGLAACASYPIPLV

[11] = target: Cathepsin B (Homo sapiens) (UniProt P07858); assay: Inhibition of human cathepsin B
[12] = target: T1, Cathepsin K (Homo sapiens); assay: Inhibition of human cathepsin K using fluorogenic AMC-derived peptide substrate assessed as reduction in residual activity preincubated for 30 mins followed by substrate addition
[13] = target: T5, Procathepsin L (Homo sapiens, UniProt P07711); assay: Inhibition of human cathepsin L using fluorogenic AMC-derived peptide substrate assessed as reduction in residual activity preincubated for 30 mins followed by substrate addition
Target sequence in this assay (P07711 114-333 limits assumed): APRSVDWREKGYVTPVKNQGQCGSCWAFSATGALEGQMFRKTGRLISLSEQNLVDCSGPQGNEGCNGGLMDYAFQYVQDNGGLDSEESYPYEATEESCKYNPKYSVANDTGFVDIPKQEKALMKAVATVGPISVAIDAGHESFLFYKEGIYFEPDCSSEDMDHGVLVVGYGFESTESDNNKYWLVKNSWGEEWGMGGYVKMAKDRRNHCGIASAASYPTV

[14] = target: T6, Cathepsin S (Homo sapiens, UniProt P25774); assay: Inhibition of human cathepsin S at 300 uM preincubated for 30 mins followed by Biot-(PEG)2-Ahx-LeuValGly-DMK addition measured after 1 hr by chemiluminescence assay
Target sequence in this assay (P25774 115-331 limits assumed): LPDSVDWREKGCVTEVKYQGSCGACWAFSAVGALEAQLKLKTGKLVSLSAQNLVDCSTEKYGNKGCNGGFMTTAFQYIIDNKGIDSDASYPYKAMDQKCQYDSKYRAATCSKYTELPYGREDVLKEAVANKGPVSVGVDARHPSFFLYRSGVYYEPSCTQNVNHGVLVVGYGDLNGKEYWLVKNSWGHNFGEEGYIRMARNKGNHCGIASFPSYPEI

[15] = target: T6, Cathepsin S; assay: (§1) Reversible competitive inhibition of human cathepsin S using fluorogenic AMC-derived peptide substrate assessed as reduction in residual activity at pH 5.5 preincubated for 30 mins followed by substrate addition
Summary of the method: (§2)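 Ki values for cathepsin S determined at pH 5.5 and again at pH 7.4, a pH at which this enzyme stays stable and active, to compare the two conditions.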
Target sequence in this assay (P25774 115-331 limits assumed): as above

[16] = target: T6, Cathepsin S; assay: Reversible inhibition of human cathepsin S at 300 uM in presence of excess Z-LR-AMC
Target sequence in this assay (P25774 115-331 limits assumed): as above

[17] = target: T6, Cathepsin S; assay: as §1; summary of the method: as §2; remark: listed apart in the source
Target sequence in this assay (P25774 whole entry): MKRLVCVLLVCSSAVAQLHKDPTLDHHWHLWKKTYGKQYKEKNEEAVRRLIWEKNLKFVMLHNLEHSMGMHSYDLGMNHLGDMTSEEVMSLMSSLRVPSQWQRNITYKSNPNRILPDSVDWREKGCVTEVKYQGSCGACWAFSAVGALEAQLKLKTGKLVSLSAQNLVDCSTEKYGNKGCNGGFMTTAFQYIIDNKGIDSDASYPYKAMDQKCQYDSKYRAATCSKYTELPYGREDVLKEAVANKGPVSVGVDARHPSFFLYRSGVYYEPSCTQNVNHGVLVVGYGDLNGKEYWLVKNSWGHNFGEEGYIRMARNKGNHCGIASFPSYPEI

[18] = target: T6, Cathepsin S; assay: Reversible competitive inhibition of human cathepsin S using fluorogenic AMC-derived peptide substrate assessed as reduction in residual activity at pH 7.4 preincubated for 30 mins followed by substrate addition; summary of the method: as §2
Target sequence in this assay (P25774 whole entry): as above

[19] = target: T7, Cathepsin K (Homo sapiens, UniProt P43235); assay: Reversible competitive inhibition of human cathepsin K using fluorogenic AMC-derived peptide substrate assessed as reduction in residual activity preincubated for 30 mins followed by substrate addition
T7 sequence (P43235 whole entry): T1 sequence (whole entry)
Summary of the method: (§3)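 Inhibition constants (Ki) determined at pH 5.5, with reversibility and competitive mode also assessed.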

[20] = target: T5, Procathepsin L; assay: Reversible competitive inhibition of human cathepsin L using fluorogenic AMC-derived peptide substrate assessed as reduction in residual activity preincubated for 30 mins followed by substrate addition; summary of the method: as §3
Target sequence in this assay (P07711 whole entry): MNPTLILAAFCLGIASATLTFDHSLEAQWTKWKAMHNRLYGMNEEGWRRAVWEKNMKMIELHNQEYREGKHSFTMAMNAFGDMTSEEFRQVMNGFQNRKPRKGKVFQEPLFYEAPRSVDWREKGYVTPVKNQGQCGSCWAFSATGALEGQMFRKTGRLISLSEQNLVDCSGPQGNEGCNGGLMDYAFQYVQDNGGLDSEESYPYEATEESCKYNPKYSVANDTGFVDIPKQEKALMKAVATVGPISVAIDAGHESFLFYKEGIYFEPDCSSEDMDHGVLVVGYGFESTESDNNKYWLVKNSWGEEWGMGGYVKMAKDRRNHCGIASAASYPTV

[21] = target: T8, Pro-cathepsin H (Homo sapiens, UniProt P09668); assay: Reversible competitive inhibition of human cathepsin H using fluorogenic AMC-derived peptide substrate assessed as reduction in residual activity preincubated for 30 mins followed by substrate addition
T8 sequence (P09668 whole entry): T4 sequence (whole entry)

[22] = target: T6, Cathepsin S; assay: Inhibition of human cathepsin S using fluorogenic AMC-derived peptide substrate assessed as reduction in residual activity preincubated for 30 mins followed by substrate addition
Target sequence in this assay (P25774 115-331 limits assumed): as the sequence (P25774 115-331 limits assumed) above

[23] = target: T2, Trypsin (Homo sapiens); assay: Substrate activity of trypsin (unknown origin) assessed as compound hydrolysis; type: protein assay
Summary of the method: (§4)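 Compound was incubated with each protease and the incubation mixtures were analysed by RP-HPLC for proteolytic degradation of the compound.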

[24] = target: Cathepsin B (Homo sapiens) (UniProt P07858); assay: Substrate activity of human cathepsin B assessed as compound hydrolysis; summary of the method: as §4
[25] = target: T6, Cathepsin S; assay: Reversible inhibition of human cathepsin S at 20 uM preincubated for 30 mins followed by Biot-(PEG)2-Ahx-LeuValGly-DMK addition measured after 1 hr by chemiluminescence assay
Target sequence in this assay (P25774 115-331 limits assumed): as above

[26] = target: T6, Cathepsin S; assay: Reversible inhibition of human cathepsin S at 20 uM in presence of excess Z-LR-AMC
Target sequence in this assay (P25774 115-331 limits assumed): as above

[27] = target: T1, Cathepsin K (Homo sapiens); assay: Inhibition of human cathepsin K […] activity at 3 uM pre-incubated for 30 mins before bradykinin substrate addition by reverse-phase chromatography
[28] = target: T1, Cathepsin K (Homo sapiens); assay: Inhibition of human cathepsin K […] activity at 100 nM pre-incubated for 30 mins before bradykinin substrate addition by reverse-phase chromatography
[29] = target: T1, Cathepsin K (Homo sapiens); assay: Inhibition of human cathepsin K […] activity at 3 uM pre-incubated for 30 mins before Abz-Arg-Pro-Pro-Gly-Phe-Ser-Pro-Phe-Arg-(3-NO2-Tyr) substrate addition by reverse-phase chromatography
[30] = target: T1, Cathepsin K (Homo sapiens); assay: Inhibition of human cathepsin K […] activity at 100 nM pre-incubated for 30 mins before Abz-Arg-Pro-Pro-Gly-Phe-Ser-Pro-Phe-Arg-(3-NO2-Tyr) substrate addition by reverse-phase chromatography
[31] = target: T1, Cathepsin K (Homo sapiens); assay: Inhibition of human cathepsin K […] activity assessed as normalized bradykinin equivalents ratio at 5 uM pre-incubated for 15 mins before bradykinin substrate addition by competitive enzyme immunoassay (reference value: <0.5%); parameters: scale not given: the % may be the effect or the level left
[32] = target: T1, Cathepsin K (Homo sapiens); assay: Inhibition of human cathepsin K […] activity assessed as normalized bradykinin equivalents ratio at 5 uM pre-incubated for 15 mins before kallidin substrate addition by competitive enzyme immunoassay (reference value: <0.5%); parameters: scale not given: the % may be the effect or the level left

SMILES: CC(C)C[C@H](NC(=O)[C@@H]1O[C@H]1C(=O)O)C(=O)NCCCCN=C(N)N
- inhibition [1]: Active
- inhibition [2]: Active
- Activity [3]: 100%
- Activity [4]: 100%

SMILES: CSCC[C@H](NC(=O)[C@@H]1CCCN1C(=O)[C@H](Cc1c[nH]cn1)NC(=O)[C@H](Cc1c[nH]c2ccccc12)NC(=O)[C@H](CCCNC(=N)N)NC(=O)CNC(C)=O)C(=O)NCc1cn([C@@H](C)C(=O)N2CCC[C@H]2C(=O)N[C@@H](Cc2c[nH]c3ccccc23)C(=O)N[C@@H](CCC(=O)O)C(=O)N[C@H](C)C(=O)N[C@H](CCCNC(=N)N)C(N)=O)nn1
- inhibition [5]: inactive
- inhibition [6]: inactive
- inhibition [7]: inactive
- inhibition [8]: inactive
- inhibition [9]: inactive
- inhibition [10]: inactive
- inhibition [11]: inactive
- inhibition [12]: Active
- inhibition [13]: Active
- inhibition [14]: Active
- inhibition [15]: Active
- inhibition [16]: inactive
- Ki ([17]; read-out: Ki): 15 µM
- Ki ([18]; read-out: Ki): 42 µM
- Ki [19]: 10 µM
- Ki [20]: 30 µM
- Ki [21]: Not Active
- inhibition [22]: Active

SMILES: N=C(N)NCCC[C@H](NC(=O)[C@H](Cc1ccccc1)NC(=O)[C@@H]1CCCN1C(=O)[C@H](CO)NC(=O)[C@H](Cc1ccccc1)n1cc(CNC(=O)[C@@H]2CCCN2C(=O)[C@@H]2CCCN2C(=O)[C@H](CCCNC(=N)N)NC(=O)c2ccc(N)cc2)nn1)C(=O)N[C@@H](Cc1ccc(O)c([N+](=O)[O-])c1)C(N)=O (H-[4Abz]RPP[X1]SPFR[Tyr(3-NO2)]-NH2)
- inhibition [5]: inactive
- inhibition [6]: inactive
- inhibition [7]: inactive
- inhibition [8]: inactive
- inhibition [9]: inactive
- inhibition [10]: inactive
- inhibition [11]: inactive
- Activity [23]: Active
- Activity [24]: Active
- inhibition [25]: Active
- inhibition [26]: inactive
- inhibition [27]: Active
- inhibition [28]: Active
- inhibition [29]: Active
- inhibition [30]: Active
- Activity [31]: 100%
- Activity [32]: 100%
- Ki [17]: Not Active
- Ki [18]: Not Active
- Ki [19]: 0.8 µM
- Ki [20]: 22 µM
- Ki [21]: Not Active
